From ChEMBL document CHEMBL1126267, “A novel synthesis and potent antiinflammatory activity of 4-hydroxy-2(1H)-oxo-1-phenyl-1,8-naphthyridine-3-carboxamides” (1992)

Experiments:
Type in all cases: functional
Rattus norvegicus [1] = experiment: Inhibition of Zymosan-induced rat's paw edema(ZPE) after peroral administration of 100 mg/kg dose.; details: route oral
Outline: (§1)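 Male Wistar rats (about 150 g) were dosed orally with compound suspended in 5% arabic gum, 1 h before a subplantar hind-paw injection of 0.1 mL saline. The irritant was 1% zymosan for 33 or 1% λ-carrageenin for 34. Paw volume was measured by plethysmograph before dosing and at 4 h (zymosan) or 3 h (carrageenin). Swelling is relative to initial volume, as mean ± SEM. % inhibition is versus the control group's mean swelling.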

Rattus norvegicus [2] = experiment: Inhibition of carrageenan-induced rat's paw edema (CPE) after peroral administration of 100 mg/kg dose.; details: route oral; outline: as §1
Rattus norvegicus [3] = experiment: Antiinflammatory activity on Carrageenan rat's paw edema(CPE) after peroral administration of 100 mg/kg dose with control swelling of 68.1%; details: route oral
Rattus norvegicus [4] = experiment: Compound was tested for the inhibition of rat reversed passive Arthus pleurisy after peroral administration of 100 mg/kg dose at 4.66*10e6 no of cells with 5.72*10e6 cells of control; details: route oral
Outline: (§2)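 Male Wistar rats (about 250 g) under ether received 0.2 mL rabbit anti-egg-albumin antiserum intrapleurally. Thirty min later they got 15 mg EA/100 g body weight in 0.1 mL saline iv. Compounds were given orally beforehand. Rats were killed 4.5 h after induction and the thoracic cavity rinsed with 5 mL saline. Exudate volume and infiltrated cell count were read as mean ± SE. % inhibition is versus control.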

Rattus norvegicus [5] = experiment: Compound was tested for the inhibition of rat reversed passive Arthus pleurisy after peroral administration of 100 mg/kg dose at 0.65 mL of exudate volume with 0.84 mL of control (injected intrapleurally); details: route oral
Outline: (§3)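 Male Wistar rats (about 250 g) were given compound orally before the antiserum. Under ether anesthesia, 0.2 mL rabbit anti-egg albumin antiserum was injected intrapleurally. After 30 min, egg albumin (15 mg/100 g body weight in 0.1 mL saline) was given iv. Rats were killed 4.5 h later and the thoracic cavity was rinsed with 5 mL saline. Exudate volume and infiltrated cell number were measured, with inhibition % versus controls as mean ± SEM.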

Rattus norvegicus [6] = experiment: Antiinflammatory activity on Zymosan-induced rat's paw edema(ZPE) after peroral administration of 100 mg/kg dose with control swelling of 62.8%; details: route oral
Outline: (§4)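 Male Wistar rats weighing about 150 g were dosed orally with compound suspended in 5% arabic gum. 1 h later, 1% zymosan in 0.1 mL saline was injected subplantarly into the hind paw. Paw volume was measured by plethysmograph before dosing and 4 h after zymosan, with edema as the volume difference. Inhibition % was derived from mean swelling versus the control group.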

Rattus norvegicus [7] = experiment: Antiinflammatory activity on Zymosan-induced rat's paw edema(ZPE) after peroral administration of 100 mg/kg dose with control swelling of 55.1%; details: route oral; outline: as §4
Rattus norvegicus [8] = experiment: Compound was tested for the inhibition of Carrageenan rat's paw edema(CPE) after peroral administration of 3 mg/kg dose; details: route oral
Rattus norvegicus [9] = experiment: Compound was tested for the inhibition of Zymosan-induced rat's paw edema(ZPE) after peroral administration of 30 mg/kg dose; details: route oral; outline: as §4
Rattus norvegicus [10] = experiment: Antiinflammatory activity on Zymosan-induced rat's paw edema(ZPE) after peroral administration of 3 mg/kg dose with control swelling of 55.1%; details: route oral; outline: as §4
Rattus norvegicus [11] = experiment: Antiinflammatory activity on Carrageenan rat's paw edema(CPE) after peroral administration of 3 mg/kg dose with control swelling of 75.8%; details: route oral
Rattus norvegicus [12] = experiment: Antiinflammatory activity on Carrageenan rat's paw edema(CPE) after peroral administration of 10 mg/kg dose with control swelling of 75.8%; details: route oral
Rattus norvegicus [13] = experiment: Compound was tested for the inhibition of Zymosan-induced rat's paw edema(ZPE) after peroral administration of 3 mg/kg dose; details: route oral; outline: as §4
Rattus norvegicus [14] = experiment: Compound was tested for the inhibition of Carrageenan rat's paw edema(CPE) after peroral administration of 10 mg/kg dose; details: Rattus norvegicus, po
Rattus norvegicus [15] = experiment: Compound was tested for the inhibition of arachidonic acid-induced rat's paw edema(APE) after peroral administration of 10 mg/kg dose with control swelling of 51.6%; details: route oral
Outline: (§5)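 Test: arachidonic acid paw edema in male Wistar rats of about 150 g. Oral dosing in 5% arabic gum came 1 h before subplantar injection of 1% arachidonic acid sodium salt in 0.1 mL saline into the hind paw. Plethysmograph paw volume was read before dosing and 1 h post-irritant, and edema = volume difference. % inhibition was taken from mean swelling against controls.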

Rattus norvegicus [16] = experiment: Compound was tested for the inhibition of Zymosan-induced rat's paw edema(ZPE) after peroral administration of 10 mg/kg dose; details: po; outline: as §4
Rattus norvegicus [17] = experiment: Compound was tested for the inhibition of arachidonic acid-induced rat's paw edema(APE) after peroral administration of 10 mg/kg dose; details: route oral; outline: as §5
Rattus norvegicus [18] = experiment: Antiinflammatory activity on Zymosan-induced rat's paw edema(ZPE) after peroral administration of 10 mg/kg dose with control swelling of 55.1%; details: route oral; outline: as §4
Rattus norvegicus [19] = experiment: Compound was tested for the inhibition of rat reversed passive Arthus pleurisy after peroral administration of 100 mg/kg dose at 0.42 mL of exudate volume with 0.52 mL of control (injected intrapleurally); details: route oral; outline: as §3
Rattus norvegicus [20] = experiment: Compound was tested for the inhibition of rat reversed passive Arthus pleurisy after peroral administration of 100 mg/kg dose at 2.23*10e6 no of cells with 2.28*10er cells of control; details: route oral; outline: as §3
Rattus norvegicus [21] = experiment: Antiinflammatory activity on Carrageenan rat's paw edema(CPE) after peroral administration of 100 mg/kg dose with control swelling of 64.2%; details: route oral
Rattus norvegicus [22] = experiment: Antiinflammatory activity on Zymosan-induced rat's paw edema(ZPE) after peroral administration of 100 mg/kg dose with control swelling of 72.9%; details: route oral; outline: as §4
Rattus norvegicus [23] = experiment: Antiinflammatory activity on Zymosan-induced rat's paw edema(ZPE) after peroral administration of 100 mg/kg dose with control swelling of 52.2%; details: route oral; outline: as §4
Rattus norvegicus [24] = experiment: Compound was tested for the inhibition of rat reversed passive Arthus pleurisy after peroral administration of 100 mg/kg dose at 1.69*10e6 no of cells with 2.17*10e6 cells of control; details: route oral; outline: as §3
Rattus norvegicus [25] = experiment: Compound was tested for the inhibition of rat reversed passive Arthus pleurisy after peroral administration of 100 mg/kg dose at 0.33 mL of exudate volume with 0.46 mL of control (injected intrapleurally); details: route oral; outline: as §3
Rattus norvegicus [26] = experiment: Antiinflammatory activity on Carrageenan rat's paw edema(CPE) after peroral administration of 100 mg/kg dose with control swelling of 81.0%; details: route oral
Rattus norvegicus [27] = experiment: Compound was tested for the inhibition of rat reversed passive Arthus pleurisy after peroral administration of 100 mg/kg dose at 0.94 mL of exudate volume with 0.86 mL of control (injected intrapleurally); details: route oral; outline: as §3
Rattus norvegicus [28] = experiment: Compound was tested for the inhibition of rat reversed passive Arthus pleurisy after peroral administration of 100 mg/kg dose at 4.35*10e6 no of cells with 3.62*10e6 cells of control; details: route oral; outline: as §2
Rattus norvegicus [29] = experiment: Antiinflammatory activity on Zymosan-induced rat's paw edema(ZPE) after peroral administration of 100 mg/kg dose with control swelling of 71.7%; details: route oral; outline: as §4
Rattus norvegicus [30] = experiment: Compound was tested for the inhibition of rat reversed passive Arthus pleurisy after peroral administration of 100 mg/kg dose at 0.63 mL of exudate volume with 0.84 mL of control (injected intrapleurally); details: route oral; outline: as §3
Rattus norvegicus [31] = experiment: Compound was tested for the inhibition of rat reversed passive Arthus pleurisy after peroral administration of 100 mg/kg dose at 4.63*10e6 no of cells with 5.72*10e6 cells of control; details: route oral; outline: as §2

Cc1ccc(NC(=O)c2c(O)c3cccnc3n(-c3ccccc3)c2=O)cc1
inhibition in vivo at 100 mg/kg (Rattus norvegicus [1]): -3.5%
inhibition in vivo at 100 mg/kg (Rattus norvegicus [2]): 2.2%
Swelling (Rattus norvegicus [3]): 66.6%
inhibition in vivo at 100 mg/kg (Rattus norvegicus [4]): 21.5%
inhibition in vivo at 100 mg/kg (Rattus norvegicus [5]): 22.4%
Swelling (Rattus norvegicus [6]): 65%

CN1C(C(=O)Nc2ccccn2)=C(O)c2ccccc2S1(=O)=O [PIROXICAM]
Swelling (Rattus norvegicus [7]): 50.3%
inhibition in vivo at 3 mg/kg (Rattus norvegicus [8]): 54.6%
inhibition in vivo at 30 mg/kg (Rattus norvegicus [9]): 8.7%
Swelling (Rattus norvegicus [10]): 53.9%
Swelling (Rattus norvegicus [11]): 34.4%
Swelling (Rattus norvegicus [12]): 25.8%
inhibition in vivo at 3 mg/kg (Rattus norvegicus [13]): 2.2%
inhibition in vivo at 10 mg/kg (Rattus norvegicus [14]): 66%
Swelling (Rattus norvegicus [15]): 42.7%
inhibition in vivo at 10 mg/kg (Rattus norvegicus [16]): 9.4%
inhibition in vivo at 10 mg/kg (Rattus norvegicus [17]): 17.2%
Swelling (Rattus norvegicus [18]): 61.7%

CNC(=O)c1c(O)c2cccnc2n(-c2ccccc2)c1=O
inhibition in vivo at 100 mg/kg (Rattus norvegicus [1]): 9.6%
inhibition in vivo at 100 mg/kg (Rattus norvegicus [2]): 21%
inhibition in vivo at 100 mg/kg (Rattus norvegicus [19]): 22.3%
inhibition in vivo at 100 mg/kg (Rattus norvegicus [20]): 3.2%
Swelling (Rattus norvegicus [21]): 50.7%
Swelling (Rattus norvegicus [22]): 65.9%

O=C(NC1CCN(Cc2ccccc2)CC1)c1c(O)c2cccnc2n(-c2ccccc2)c1=O
inhibition in vivo at 100 mg/kg (Rattus norvegicus [1]): 1.7%
Swelling (Rattus norvegicus [23]): 51.3%
inhibition in vivo at 100 mg/kg (Rattus norvegicus [2]): 1.2%
inhibition in vivo at 100 mg/kg (Rattus norvegicus [24]): 22.1%
inhibition in vivo at 100 mg/kg (Rattus norvegicus [25]): 32.4%
Swelling (Rattus norvegicus [26]): 80.8%

CN(C)CCNC(=O)c1c(O)c2cccnc2n(-c2ccccc2)c1=O
inhibition in vivo at 100 mg/kg (Rattus norvegicus [1]): 22.6%
inhibition in vivo at 100 mg/kg (Rattus norvegicus [2]): 18.4%
Swelling (Rattus norvegicus [21]): 52.4%
inhibition in vivo at 100 mg/kg (Rattus norvegicus [27]): -10.4%
inhibition in vivo at 100 mg/kg (Rattus norvegicus [28]): -16.6%
Swelling (Rattus norvegicus [29]): 55.5%

COc1cccc(NC(=O)c2c(O)c3cccnc3n(-c3ccccc3)c2=O)c1
inhibition in vivo at 100 mg/kg (Rattus norvegicus [1]): 5.7%
inhibition in vivo at 100 mg/kg (Rattus norvegicus [30]): 26.9%
inhibition in vivo at 100 mg/kg (Rattus norvegicus [2]): 20.7%
Swelling (Rattus norvegicus [3]): 54%
inhibition in vivo at 100 mg/kg (Rattus norvegicus [31]): 22.1%
Swelling (Rattus norvegicus [6]): 59.2%
